One test deals with Streptococcus pneumoniae. Description: Antimicrobial activity against Streptococcus pneumoniae after 18 hrs. Format: functional, organism-based. In short, it runs like this:
(§1)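 Strains grown on Mueller-Hinton agar, then in Mueller-Hinton broth with CaCl₂/MgCl₂ at 37 °C for 18 h. Serially diluted (K. pneumoniae and P. aeruginosa 10^-6, S. aureus 10^-8, S. pneumoniae 10^-4, as cfu/mL) and equilibrated 30 min at 37 °C. Incubated with samples, shaken at 37 °C and 60% humidity for 18 h. Read at OD650. Streptomycin 50 μg/mL control wells.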

The next test relates to Klebsiella pneumoniae. Description: Antimicrobial activity against Klebsiella pneumoniae after 18 hrs. Format: functional, organism-based. Summed up:
as §1

In the next test the test system is Pseudomonas aeruginosa. In words: Antimicrobial activity against Pseudomonas aeruginosa after 18 hrs. Format: functional, organism-based. In short, it runs like this:
as §1

The test system of another test is Staphylococcus aureus. In words: Antimicrobial activity against Staphylococcus aureus after 18 hrs. Format: functional, organism-based. In short, it runs like this: as §1
The subject of another test is THP-1. In words: Cytotoxicity against human THP1 cells after 72 hrs by WST-1 assay. In kind it is cell-based. The note with it: THP-1, 72 h. In short, it runs like this:
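THP-1 cells kept in RPMI 1640 with 10% FBS, 2 mM L-glutamine, penicillin/streptomycin and 10 μM 2-mercaptoethanol at 37 °C, 5% CO₂. Seeded at 2.5 × 10⁴ cells/well and exposed to samples at 250 μg/mL final for 72 h. WST-1 added for 1–2 h, absorbance read at 450 nm. Controls were 10 μM camptothecin and 0.1% DMSO.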

Some results are limits rather than exact numbers.

Regarding `C=C1CC[C@H]2C(C)(C)[C@H](O)CC[C@]2(C)[C@@H]1C[C@@H]1CCC(=C)[C@H](CC/C(C)=C/CO)[C@@]1(C)C(=O)O` [TRICHOMYCIN B], the IC50 is 6 µM in the test with Streptococcus pneumoniae; over 473 µM with Klebsiella pneumoniae; over 473 µM in the test on Pseudomonas aeruginosa; 12 µM in the test with Staphylococcus aureus; 640 µM with THP-1.

As for `C=C1CC[C@H]2C(C)(C)[C@H](O)CC[C@]2(C)[C@@H]1C[C@@H]1CCC(=C)[C@H](CC/C(C)=C/COC=O)[C@@]1(C)C(=O)O` [TRICHOMYCIN A], the half-maximal inhibitory concentration (IC50) with Streptococcus pneumoniae was 5 µM; with Klebsiella pneumoniae, over 500 µM; in the test on Pseudomonas aeruginosa, over 500 µM; in the test on Staphylococcus aureus, 12 µM; with THP-1 it was over 1000 µM.

The values above are taken from ChEMBL document CHEMBL1158708, “Cerylimycins [corrected] A and B: antibacterial triterpenes from the new species Tricholoma sp. AU1” (J Nat Prod, 2005).
